Assay outcomes from PubChem BioAssay.
Sampled rows, rich in hits. Any-hit rate of the full collection: about 2.9%.
MEKK2mut PB1 HTS – signal of MEK5 binding to mutant human MEKK2 PB1 domain | bead flow cytometry, Alexa488-MEK5 binding to MEKK2 mutant | percent response, % at 10 µM | actives 0.35% (n = 290,000); in the data active = percent response above about 24%, passing the limit was not always enough
UBC13 inh – blocks human UBC13 polyubiquitin chain formation. P61088. TR-FRET. inhibition, % at 20 µM. actives 0.47% (n = 330,000); in the data active = inhibition above about 45%, passing the limit was not always enough
Target sequence (P61088 whole entry, looked up): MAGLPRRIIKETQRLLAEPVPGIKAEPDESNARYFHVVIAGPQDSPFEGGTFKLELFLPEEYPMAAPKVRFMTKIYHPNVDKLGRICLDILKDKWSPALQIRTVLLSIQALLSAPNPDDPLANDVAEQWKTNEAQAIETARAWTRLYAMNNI
MEKK3 PB1 HTS – raises or lowers MEK5 binding to the human MEKK3 PB1 domain. Q99759. bead-based flow cytometry, Alexa488-MEK5 binding to MEKK3; actives lie on both sides; 0 = blocked by unlabeled MEK5, 100 = vehicle. binding response (% of control), % at 10 µM. actives 1.4% (n = 290,000). AID 1529;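 active = binding response more than 3 SD above or below the average of its plate-row segment, actives on both sides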;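 note: Alexa488 bead fluorescence after subtracting the streptavidin-only scavenger bead signal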
MEKK2wt PB1 HTS – raises or lowers MEK5 binding to wildtype human MEKK2 PB1 domain | actives 1.1% (n = 290,000) | bead flow cytometry, Alexa488-MEK5 binding to MEKK2 WT; actives lie on both sides | Q9Y2U5 | binding response (% of control), % at 10 µM | AID 1531; in the data active = binding response below about 67% or above about 130%
Apaf-1 inh – inhibitors of human Apaf-1 apoptosome | O14727 | reconstituted apoptosome caspase-3 activity, DEVD-Rh110 fluorescence | inhibition, % at 20 µM | actives 0.71% (n = 330,000); active = inhibition of at least 40% at 20 µM;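 note: plate controls were DMSO wells for no effect and DEVD-CHO caspase inhibitor wells for full effect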
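Assay system: Apoptosome proteins | Medium: pH 7.5 Hepes buffer with CHAPS, BSA, DTT | Also added: Cytochrome c and DEVD-Rh110 substrate | Times: 30 min plus 50 min, RT | Detection: Rhodamine 110 fluorescence at Ex 480/Em 540 nm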
MEKK2wt confirm – raises or lowers MEK5 binding to wildtype human MEKK2, retest. actives 2.4% (n = 5,900). shares compounds with MEKK3 PB1 HTS. binding response (% of control), % at 10 µM. AID 1892. bead flow cytometry, Alexa488-MEK5 binding to MEKK2 WT; actives lie on both sides; in the data active = binding response below about 16% or above about 210%; inactive = in between
MEKK2mut confirm – signal of MEK5 binding to mutant human MEKK2, retest | bead flow cytometry, Alexa488-MEK5 binding to MEKK2 mutant | actives 2% (n = 5,900) | AID 1893 | percent response, % at 10 µM | shares compounds with MEKK3 PB1 HTS; in the data active = percent response mostly above about 71%, no sharp cut-off; inactive = mostly below about 38%;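 note: higher means compound restores mutant binding toward wildtype level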
MEKK3 confirm – MEKK3-MEK5 PB1 inhibition, single concentration confirmation. shares compounds with MEKK3 PB1 HTS. bead flow cytometry, Alexa488-MEK5 binding to MEKK3; active compounds read low. binding response (% of control), % at 10 µM. actives 1.8% (n = 5,900). AID 1894;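 active = binding response below 72% of control, or above a set upper limit, though filed actives all read lower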;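 note: 100% = DMSO only wells and 0% = binding blocked by excess unlabeled MEK5; lower values mean stronger disruption of MEK5 binding to MEKK3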
Starred values were filed as active, the others as inactive; / = no result shown; ! = not confirmed by another sample; [ ] = another dose, or the depositor's remark.

SMILES	MEKK2mut PB1 HTS	UBC13 inh	MEKK3 PB1 HTS	MEKK2wt PB1 HTS	Apaf-1 inh	MEKK2wt confirm	MEKK2mut confirm	MEKK3 confirm
CC(C)Oc1cccc(C(=O)NC(=S)Nc2ccc(N3CCN(C)CC3)cc2)c1	-37.0	5.3	24.0*[inhibitor]	48.0	19.6	144.0	38.0	110.0
S=C(Sc1ccc(Cl)cc1)Sc1ccc(Cl)cc1	2.0	1.1	101.0	109.0	8.2	/	/	/
O=C(Nc1ccon1)c1ccc(S(=O)(=O)N2CCOCC2)cc1	6.0	4.8	104.0	108.0	0.8	/	/	/
CSc1nc2ccccc2n1CC(=O)Nc1c(C)cccc1C	6.0	-4.4	49.0*[inhibitor]	71.0	10.7	100.0	-4.0	97.0
CNC(=S)NCCc1cc2c(OC)ccc(OC)c2[nH]c1=O	-1.0	-2.6	123.0	103.0	-9.0	/	/	/
N/C(=N\OS(=O)(=O)c1ccccc1)c1cccnc1	0.0	/	130.0*	106.0	/	109.0	7.0	108.0
COc1cc(CNCCc2ccccc2)cc(Cl)c1OCc1ccccc1	37.0	42.5	101.0	192.0*	-3.0	202.0	73.0*	112.0
CCOc1ccc(C(C)=O)cc1Cn1c(=O)oc2ccccc21	2.0	0.3	104.0	108.0	7.9	/	/	/
CCOC(=O)c1c(NC(C)=O)sc(/C(C)=N/Nc2ccc(C(=O)O)cc2)c1C	2.0	-0.3	102.0	101.0	1.1	/	/	/
Cc1cccc(CN2C(=O)/C(=C\c3ccc(C(=O)NCCN4CCOCC4)cc3)Sc3ccccc32)c1	9.0	27.1	107.0	130.0	15.7	/	/	/
Cc1cc(Sc2nc(N(C)C)nc(N(C)C)n2)nc(Cl)n1	5.0	4.6	137.0*	121.0	-2.1	107.0	1.0	103.0
CC(C)c1cc(C(=O)Nc2cc(Br)ccc2O)no1	-4.0	2.7	96.0	94.0	-1.1	/	/	/
Cc1nc2c3cc(F)ccc3n(Cc3ccc(F)cc3)c2s1	0.0	-5.4	144.0*	111.0	4.7	93.0	-5.0	96.0
COc1cc(CCCN2C(N)=NC[C@@H]2c2ccccc2)cc(OC)c1OC	7.0	-2.5	109.0	113.0	-0.2	/	/	/
COc1cc2c(C(=O)NCCN(C)C)cn(CC(C)C)c(=O)c2cc1OC	1.0	12.7	103.0	102.0	-5.8	/	/	/
CSc1cccc(NC(=O)/C=C/c2ccc(Cl)cc2)c1	10.0	-17.1	107.0	146.0*	15.5	126.0	12.0	107.0
O=C(CN(C(=O)c1ccccc1Cl)N1C(=O)CCCC1=O)c1ccc(Cl)cc1	-11.0	-1.5	91.0	94.0	-10.1	/	/	/
CCC(C)[C@H]1CNC(=S)N1CCc1cccc2ccccc12 (some centres undefined)	-9.0	10.3	83.0	92.0	16.0	/	/	/
COc1cc(CCCN2CCNC[C@@H]2c2ccccc2)cc(OC)c1OC	/	9.3	/	/	2.5	/	/	/
CC(C)NCC(O)c1ccc(NS(C)(=O)=O)cc1 (centres undefined)	6.0	7.6	122.0*!	119.0	-11.3	101.0	-5.0	99.0
NC(=S)Nc1cccc2cccnc12	4.0	-5.7	107.0	107.0	17.4	/	/	/
Cc1cc(C(=O)NNC(=O)c2cccs2)c(C)o1	/	-1.5	/	/	-1.2	/	/	/
COc1ccccc1C1CCN(Cc2ccc3ccccc3c2)CC1	36.0*	12.5	106.0	138.0*	12.6	135.0	12.0	100.0
C=CCC(NCc1ccco1)c1ccc(OC)c(OC)c1 (centres undefined)	-16.0	-9.8	0.0*[inhibitor]	-1.0*[inhibitor]	2.3	93.0	-5.0	98.0
Nc1ccc2nc(Cc3ccccc3)[nH]c2c1	-12.0	-2.2	41.0*[inhibitor]	47.0*[inhibitor]	-1.7	105.0	8.0	104.0
SMILES	MEKK2mut PB1 HTS	UBC13 inh	MEKK3 PB1 HTS	MEKK2wt PB1 HTS	Apaf-1 inh	MEKK2wt confirm	MEKK2mut confirm	MEKK3 confirm
N=c1n(Cc2ccccc2)c2ccccc2n1Cc1ccccc1	-2.0	23.9	95.0	106.0	13.2	/	/	/
CC1(C)CC(=O)c2c(O)cc(OCc3ccc(Br)cc3)cc2O1	2.0	4.2	101.0	104.0	7.2	/	/	/
COc1ccc(CC(=O)N2N=C(C)CC2(O)c2cccnc2)cc1OC (centres undefined)	-1.0	12.6	128.0*	100.0	0.9	103.0	-4.0	103.0
CCOC(=O)NN1C(=O)c2ccccc2NC1c1ccc(N(C)C)cc1 (centres undefined)	1.0	6.5	144.0*	109.0	-2.8	103.0	10.0	107.0
COc1cccc(C(=O)NC(=S)Nc2ccc(N3CCCC3)cc2)c1	-16.0	-8.1	88.0	91.0	25.5	/	/	/
Cc1ccc(CN2CCN(CC(=O)NCCCN3CCN(c4ccc(F)cc4)CC3)C2=O)cc1	24.0*	7.1	104.0	136.0	8.2	133.0	7.0	103.0
COC(=O)CCC(=O)OC1(C)C(=O)C=C2C=C(C3CC3)N(c3ccc(CO)cc3)C=C2C1=O (centres undefined)	-2.0	-61.7	100.0	97.0	6.0	/	/	/
CC1=CC(C)(C)C(C(=O)O)C(C(=O)O)C1 (centres undefined)	10.0	-8.7	141.0*	136.0*	11.1	112.0	19.0	88.0
Cc1cccc(/C=N/n2c(-c3cc(-c4ccccc4)n[nH]3)n[nH]c2=S)c1	0.0	4.2	138.0*	101.0	19.3	96.0	-3.0	101.0
Cc1ccc(NC(=O)CSc2n[nH]c(C)c2[N+](=O)[O-])cc1C	0.0	-7.8	131.0*	104.0	7.0	100.0	2.0	100.0
